Values after ≈ are worked out from the molar mass of the structure shown.
Legend:
Vaccinia virus [1] = experiment: Degree of inhibition of virus-induced cytopathogenic effect and the degree of cytotoxicity produced by compound against vaccinia lederle CA virus; format: functional, Orthopoxvirus vaccinia
Summary of the method: (§1)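 Southern Research CPE inhibition test in Vero host cells. Confluent monolayers in 96-well plates received drug (minimum seven concentrations, cytotoxic to noncytotoxic) plus virus at 32 CCID50 per 0.1 mL, in triplicate, with cell, virus and drug-cytotoxicity controls. Incubated at 37 °C, 2% CO2. CPE scored microscopically at 3–4 days. VR = 0.1 × sum of CE-grade differences from virus control, halved for partially cytotoxic wells.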

Vaccinia virus [2] = experiment: Dose of compound required to inhibit the vaccinia lederle CA virus induced cytopathogenic effects; format: functional; settings: Orthopoxvirus vaccinia; read-out: ID50 (the source's name); summary of the method: as §1

Compound: Nc1ncnc2c1ncn2[C@@H]1O[C@H](CO)[C@@H](O)[C@@H]1O [VIDARABINE]
- Virus rating (Vaccinia virus [1]): 3.1
- IC50 (Vaccinia virus [2]): 9.8 µg/mL (≈ 36.7 µM)
